Data: ChEMBL document CHEMBL1121902 (J Med Chem, 1981)
Where a name gives a salt, the structure may show the parent alone.

Legend:
Canis familiaris [1] = assay: Compound was tested for its ability to block isoproterenol-induced increases in heart rate(HR) in anesthetized dogs.; details: Canis lupus familiaris, read-out: pA2 app (converted)
Canis familiaris [2] = assay: Compound was tested for its ability to block isoproterenol-induced vasodilation in anesthetized dogs.; details: Canis lupus familiaris, read-out: pA2 app (converted)
[3] = Partition coefficient (logD7.4); format: physicochemical; details: octanol/water, pH 7.4
Method in brief: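 Distribution between 1-octanol and 0.16 M pH 7.4 phosphate buffer (mutually presaturated). Compound at 10^-4 M in buffer was shaken 15 min with an equal volume of octanol, then centrifuged 10 min. Run in triplicate.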

Canis familiaris [4] = assay: Concentration required to decrease hindlimb perfusion pressure(55 mmHg) in anesthetized dogs after intra arterial administration.; format: functional, Canis lupus familiaris, Artery
Method in brief: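 Anesthetized mongrel dogs, vascularly isolated pump-perfused hindlimb held at constant blood flow. Vascular resistance was read as change in perfusion pressure. Bolus intraarterial injections into the perfusion circuit, drugs in isotonic saline, rising doses with compound order randomized at each level. Dose to lower perfusion pressure by 55 mmHg was taken. Four dogs, mean ± SE.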

Canis familiaris [5] = assay: Compound was tested for its ability to block isoproterenol-induced contractile force in anesthetized dogs.; details: Canis lupus familiaris, read-out: pA2 app (converted)
[6] = Beta adrenergic receptor antagonist potency relative to propranolol.; format: functional
Method in brief: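 Pentobarbital-anesthetized mongrel dogs. Isoproterenol dose-response curves (heart rate, contractile force, femoral artery flow) repeated after cumulative doses of 10, 100 and 1000 µg/kg of racemic hydrochloride in isotonic saline. Apparent pA2 taken from the curve shifts. […] One compound per dog, four dogs each.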

Canis familiaris [7] = species: Canis familiaris; assay: Vasodilator potency relative to propranolol.; format: functional, Canis lupus familiaris
Method in brief: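 Anesthetized mongrel dogs with a vascularly isolated, pump-perfused hindlimb at constant blood flow; the read-out is the fall in perfusion pressure. Bolus intraarterial injections in isotonic saline into the perfusion system, lowest doses first, compound order randomized at each level; four dogs. Dose to lower pressure 55 mmHg determined.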

| Compound | logD [3] | Relative potency [6] | Kb (Canis familiaris [1]) | Kb (Canis familiaris [2]) | Dose (Canis familiaris [4]) | Kb (Canis familiaris [5]) | Relative potency (Canis familiaris [7]) |
| --- | --- | --- | --- | --- | --- | --- | --- |
| CC(C)NCC(O)COc1ccc(O)c2ccccc12 (stereo not given) [4-HYDROXYPROPRANOLOL SULFATE] | 0.53 | 0.77 | 45.7 nM | 31.6 nM | 4.35 mg | 28.8 nM | 0.13 |
| CC(C)NCC(O)COc1c(O)ccc2ccccc12 (stereo not given) | 1.66 | 0.03 | 1350 nM | 468 nM | 0.52 mg | 646 nM | 1.07 |
| CC(C)NCC(O)COc1cc(O)cc2ccccc12 (stereo not given) | 0.57 | 0.16 | 288 nM | 58.9 nM | 10 mg | 107 nM | 0.06 |
| CC(C)NCC(O)COc1cccc2ccccc12 (stereo not given) [PROPRANOLOL] | – | – | – | – | 0.55 mg | – | – |

The next lines start with results.

| logD [3] | Relative potency [6] | Compound | Kb (Canis familiaris [1]) | Kb (Canis familiaris [2]) | Dose (Canis familiaris [4]) | Kb (Canis familiaris [5]) | Relative potency (Canis familiaris [7]) |
| --- | --- | --- | --- | --- | --- | --- | --- |
| 1.4 | 0.17 | CC(C)NCC(O)COc1cccc2cccc(O)c12 (stereo not given) | 229 nM | 55 nM | 0.58 mg | 155 nM | 0.94 |
| 0.46 | 3.82 | CC(C)NCC(O)COc1cccc2cc(O)ccc12 (stereo not given) | 9.77 nM | 4.47 nM | 2.45 mg | 4.37 nM | 0.22 |
| 0.56 | 0.56 | CC(C)NCC(O)COc1cccc2c(O)cccc12 (stereo not given) | 75.9 nM | 20.9 nM | 1.95 mg | 32.4 nM | 0.28 |
| 0.62 | 0.95 | CC(C)NCC(O)COc1cccc2ccc(O)cc12 (stereo not given) | 56.2 nM | 26.3 nM | 2.8 mg | 17.4 nM | 0.2 |
